From PubChem
NPY-Y2 PAM-ag: potentiates or activates human NPY-Y2 receptor. P49146. cells expressing NPY-Y2, potentiator/agonist read-out. activation, % at 3.6 µM. 0.45% of 220,000 active. AID 1359; in the data active means activation above about 27%;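 further: cells stimulated with NPY near EC25 plus isoproterenol at EC100; 0% = vehicle plus submaximal agonist and 100% = vehicle plus saturating agonist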
Target sequence (P49146 whole entry, looked up): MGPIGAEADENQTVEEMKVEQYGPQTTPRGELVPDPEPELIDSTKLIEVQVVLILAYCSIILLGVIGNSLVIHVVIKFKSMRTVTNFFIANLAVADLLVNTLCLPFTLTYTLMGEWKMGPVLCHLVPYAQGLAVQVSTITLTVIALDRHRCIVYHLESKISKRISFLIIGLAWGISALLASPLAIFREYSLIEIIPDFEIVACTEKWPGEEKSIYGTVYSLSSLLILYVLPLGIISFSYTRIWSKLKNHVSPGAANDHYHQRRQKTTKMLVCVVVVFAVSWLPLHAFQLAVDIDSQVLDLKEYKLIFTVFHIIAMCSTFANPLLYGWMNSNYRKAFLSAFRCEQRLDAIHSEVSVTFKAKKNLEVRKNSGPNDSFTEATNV
NPY-Y2 antag: NPY-Y2 (human) receptor antagonism; P49146; NPY-Y2 expressing cells, antagonist mode; inhibition, % at 2.7 µM; 0.99% of 140,000 active; AID 793; in the data active means inhibition above about 17%;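 further: 0% = vehicle with agonist challenge and 100% = reference antagonist with challenge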
NPY1 pot ag: potentiates or activates human NPY-Y1 receptor. activation, % at 3.6 µM. NPY-Y1 expressing cells, potentiator/agonist activation. AID 1304. 0.37% of 220,000 active; in the data active means activation above about 33%, passing the limit was not always enough;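 further: cells stimulated with NPY at EC10 then isoproterenol at EC100; 0% = low agonist plus stimulus and 100% = saturating agonist plus stimulus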
NPY-Y1 antag: blocks the human neuropeptide Y Y1 receptor; AID 1040; HEK293-CNG Y1 cells, membrane potential fluorescence; NPY at EC95, then isoproterenol; 1% of 200,000 active; P25929; inhibition, % at 3.6 µM;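 active means inhibition above the campaign mean inhibition of all tested compounds plus 3 SD, cut at about 20% in these data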;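 further: 0% = DMSO wells given NPY plus isoproterenol and 100% = isoproterenol alone without NPY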
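Assay system: HEK293 cells with Y1 receptor plus CNG channel | Probe or stimulus: NPY (25 nM), isoproterenol (1 µM), Ro 20-1724 (25 µM) | Timing: Compound incubation 1 h at room temperature, readout 45 min post-stimulation | Measured by: Membrane-potential fluorescent dye readout | Benchmarks: High control isoproterenol alone, low control NPY with isoproterenol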
The depositor's hits bear a star; . = no result shown. An excerpt weighted towards active compounds, which were near 1.8% of everything screened.

SMILES	NPY-Y2 PAM-ag	NPY-Y2 antag	NPY1 pot ag	NPY-Y1 antag
O=[N+]([O-])c1ccc(N=Nc2c(Cl)cc(O)cc2Cl)cc1	64.9*	.	66.8*	.
C/C(=N\NC(=O)c1ccc(N2CCCC2=O)cc1)c1ccncc1	5.5	.	10.2	.
CCOc1ccc(N(C(=O)c2cnsn2)C(C(=O)NC2CCCCC2)c2ccncc2)cc1 (stereo not given)	11.8	20.5*	-27.1	33.6*
N=C(N)c1ccc(OCCCCCOc2ccc(C(=N)N)cc2)cc1	5.5	-0.2	-4.7	-4.7
CCN1/C(=C2\OC(=S)N(C)C2=O)C=Cc2ccccc21	-5.9	.	4.9	-4.4
CCOC(=O)N(NC(=O)C(O)(c1ccccc1)c1ccccc1)c1ccccc1	0.9	20.1*	-28.3	46.2*
CCC(C)(C(=O)NC1CCCCC1)N(Cc1ccco1)C(=O)c1ccc2c(c1)OCO2 (stereo not given)	-18.3	43.1*	-10.6	49.0*
O=C1C(Nc2ccc(O)cc2)=C/C(=N/S(=O)(=O)c2cccs2)c2ccccc21	68.4*	.	70.4*	-21.1
CC(CCc1ccccc1)NCC(O)c1ccc(O)c(C(N)=O)c1 (stereo not given)	103.2*	0.7	116.5*	-14.2
COc1nc(-c2ccccc2)ccc1-c1noc(-c2ccco2)n1	-6.7	3.0	-21.3	10.2
COC(=O)[C@@]1(Cc2ccc(F)cc2)[C@H]2c3cc(C(=O)N(C)C)n(Cc4ccc(OC)c(OC)c4)c3C[C@H]2CN1C(=O)c1ccccc1	-1.0	8.2	16.9	6.6
Cc1c(Cl)cccc1NC(=S)N1CCN(Cc2ccc3c(c2)OCO3)CC1	33.4*	2.2	53.2*	15.2
COc1ccc(C(=O)CN2C(=O)C(C)(C)Oc3ccc(C(=O)N4CCCCCC4)cc32)cc1	-18.3	3.9	-3.2	8.4
OCCN1CCN(CC(O)COc2ccc(C34CC5CC(CC(C5)C3)C4)cc2)CC1 (stereo not given)	-42.2	.	-50.0	11.6
CCC(C)(C)n1nnnc1C(c1ccc(OC)c(OC)c1)N1CCN(c2cccc(OC)c2)CC1 (stereo not given)	-11.6	21.8*	-33.8	24.4*
C/C(=N\NC(=O)c1sccc1-n1cccc1)c1cccs1	-12.4	.	-5.6	4.5
COc1ccc(C(NC(=O)c2c(F)c(F)c(F)c(F)c2F)c2ccccc2)cc1 (stereo not given)	35.3*	5.6	63.0*	-3.8
O=C(CSc1nnc(NC(=O)c2ccco2)s1)Nc1ccc2c(c1)OCCO2	-1.3	.	0.4	3.7
O=C(Nc1cccc(Cl)c1N1CCCC1)c1ccc(Br)o1	-31.9	33.0*	-79.4	33.0*
COc1ccc(OC)c(NC(=O)COC(=O)c2c3c(nc4ccccc24)CCCC3)c1	-13.3	11.1	-30.9	8.4
COc1cc(/C=N/NC(=O)c2sc3nc(C)cc(C)c3c2N)ccc1O	-5.8	.	13.5	.
CN(C)c1cc[n+](/C(C(=S)Nc2ccc(SC(F)F)cc2)=C(/[O-])c2ccccc2)cc1	7.4	.	9.3	-0.5
COc1ccccc1-n1c(-c2ccccc2)c[nH]c1=S	4.9	.	2.3	-2.0
Cc1ccc(NC2=C/C(=N\S(=O)(=O)c3cccs3)c3ccccc3C2=O)c(C)c1	61.6*	-8.8	48.4*	-15.4
N=c1c2c(-c3ccccc3)c(-c3ccccc3)n(Cc3ccco3)c2ncn1CCCn1ccnc1	-20.4	41.4*	-149.5	57.2*
SMILES	NPY-Y2 PAM-ag	NPY-Y2 antag	NPY1 pot ag	NPY-Y1 antag
CCN(Cc1ccncc1)Cc1c(O)ccc2cc(Br)ccc12	4.1	.	17.4	-4.0
Cc1ccc(S(=O)(=O)Nc2ccc(S(=O)(=O)NC(C)(C)C)cc2)cc1	-1.9	1.9	7.4	2.9
C=CCc1cccc2cc(C(=O)Nc3ccccc3C(=O)O)c(=O)oc12	45.2*	.	27.7	-3.0
Cc1cc(C)cc(N(C(=O)c2cccs2)C2C=CS(=O)(=O)C2)c1 (stereo not given)	1.6	.	-4.5	3.7
COc1cccc(CNc2cc(CSc3ccc(Cl)cc3)nc(C)n2)c1	-11.6	21.3*	-57.9	20.6*
Cc1cc(C)c2ccc(=O)n(CC(=O)N/N=C/c3ccccc3Cl)c2n1	-11.9	.	15.2	.
CCC(=O)N(CCC(c1ccco1)c1ccccc1OC)Cc1cccs1 (stereo not given)	0.5	22.1*	-3.0	25.1*
O=C(COC(=O)c1cccc(C(F)(F)F)c1)NCc1ccccc1	6.9	5.1	13.4	-1.6
Cc1c(Cl)cccc1NC(=O)CSc1nnc(CCNC(=O)OC(C)(C)C)o1	4.3	3.0	-16.8	2.8
COc1ccc(CN(C#N)c2nc(SC)nc(N(C)C)n2)cc1	-21.6	12.2	-36.0	12.5
O=C(NNc1ccc(Cl)nn1)c1ccc(Cl)cc1	3.1	0.0	9.4	1.0
C/C(=N\Nc1cccc(Cl)c1)c1ccncc1	39.8*	.	39.0*	-12.3
CNc1nnc(Sc2ncccc2[N+](=O)[O-])s1	8.3	.	3.5	.
O=[N+]([O-])c1ccc(/C=N/Nc2ccc3ccccc3c2)o1	65.6*	-10.2	76.4*	-19.2
O=C(CSc1nnc(COc2ccccc2)o1)N1CCN(c2ccccc2)CC1	0.4	2.0	-2.0	4.3
Cc1ccc(C(=O)O/N=C2\CCSc3ccc(C)cc32)cc1	-11.6	20.8*	-8.5	23.0*
CCc1nnc(NC(=O)CSc2nc3cc(OC)ccc3cc2C)s1	-4.9	.	-10.1	-3.5
Nc1nc(Nc2cccc(F)c2)nc2ccccc12	43.2*	-1.2	42.4*	-3.1
Cc1ccccc1OCC(=O)Nc1ccc2c(c1)Cc1ccccc1-2	-11.5	18.9*	-28.9	31.8*
N#Cc1nc(COc2ccc(F)cc2)oc1N1CCN(Cc2ccccc2)CC1	-16.6	31.9*	-30.3	34.1*
CCC(C)(C)n1nnnc1C(c1cc(OC)ccc1OC)N1CCN(Cc2ccccc2)CC1 (stereo not given)	-11.5	.	-0.8	20.2*
COc1ccc(C(=O)CSc2nc(C(C)(C)C)nc3ccccc23)cc1	-7.2	.	-14.0	-1.8
COc1ccc(N=c2oc3cc(O)ccc3cc2C(=O)NCC2CCCO2)c(OC)c1 (stereo not given)	-9.9	31.0*	-20.1	30.4*
O=C(CN(CC1CCCO1)C(=O)CNS(=O)(=O)c1ccc(Cl)cc1)NCC1CCCO1 (stereo not given)	2.4	5.0	1.0	-1.9
CC(C)(C)N(NC(=O)c1ccccc1)C(=O)c1cccc(C(=O)N(NC(=O)c2ccccc2)C(C)(C)C)c1	-16.3	20.5*	-24.0	40.9*
O=c1[nH]nc(Cc2ccc(Cl)cc2Cl)c2ccccc12	12.1	9.2	5.0	8.2
CC(C)NCC(O)COc1cccc2[nH]ccc12 (stereo not given)	105.7*	.	113.3*	-15.0
Cn1nnc2c[n+](CC(=O)c3ccc4ccccc4c3)cc(Br)c21	57.0*	.	47.2*	.
CC(C)c1ccc(/C=C/C(=O)NCCCc2ccccc2)cc1	-28.4	29.9*	-14.3	25.2*
